This is an account of results in ChEMBL document CHEMBL1153337, “Small molecule antagonists of the gonadotropin-releasing hormone (GnRH) receptor: structure-activity relationships of small heterocyclic groups appended to the 2-phenyl-4-piperazinyl-benzimidazole template” (Bioorg Med Chem Lett, 2009).

Converted amounts (≈) assume the structure as drawn.

For series [1], the target named is T1, Gonadotropin-releasing hormone receptor (Rattus norvegicus, UniProt P30969).
T1 sequence (P30969 whole entry): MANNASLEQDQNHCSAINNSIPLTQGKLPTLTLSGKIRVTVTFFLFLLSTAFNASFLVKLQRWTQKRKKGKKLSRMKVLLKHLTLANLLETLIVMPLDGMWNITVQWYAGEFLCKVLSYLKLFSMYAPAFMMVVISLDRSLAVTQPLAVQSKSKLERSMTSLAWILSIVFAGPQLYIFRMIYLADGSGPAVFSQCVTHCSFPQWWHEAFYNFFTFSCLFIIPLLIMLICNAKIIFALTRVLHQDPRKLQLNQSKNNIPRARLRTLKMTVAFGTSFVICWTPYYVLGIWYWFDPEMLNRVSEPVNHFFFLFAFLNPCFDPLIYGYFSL
In words: Displacement of [125I]-(D-Trp6)-GnRH from rat GnRH receptor. The method in brief: (§1)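 Competition binding at overexpressed human or rat GnRH receptors against 125I-(D-Trp6)-GnRH; IC50 averaged from two independent experiments run in triplicate.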
(Loss of bound radioactivity is the signal in a displacement assay; it reports binding, not function.)

Series [2] deals with T2, Gonadotropin-releasing hormone receptor (Homo sapiens, UniProt P30968).
T2 sequence (P30968 whole entry): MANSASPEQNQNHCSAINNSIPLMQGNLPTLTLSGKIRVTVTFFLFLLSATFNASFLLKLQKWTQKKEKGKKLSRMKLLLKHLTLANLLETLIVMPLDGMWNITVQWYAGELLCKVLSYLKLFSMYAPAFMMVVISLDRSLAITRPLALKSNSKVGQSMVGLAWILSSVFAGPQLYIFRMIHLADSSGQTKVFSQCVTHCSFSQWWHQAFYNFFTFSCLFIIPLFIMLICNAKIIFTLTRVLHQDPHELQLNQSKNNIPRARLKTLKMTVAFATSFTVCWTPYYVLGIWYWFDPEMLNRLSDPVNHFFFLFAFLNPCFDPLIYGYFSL
In words: Displacement of [125I]-(D-Trp6)-GnRH from human GnRH receptor. The method, boiled down:
as §1

Series [3] deals with T3, Gonadotropin-releasing hormone receptor (Homo sapiens) (UniProt P30968).
T3 sequence (whole entry): T2 sequence (P30968 whole entry)
In words: Displacement of [125I]-(D-Trp6)-GnRH from human GnRH receptor at 50 nM.

The nature of series [4]: Metabolic stability in rat liver microsomes assessed as half life. The series is classed as ADME, Microsome. (Liver microsomes are vesicles of endoplasmic reticulum, rich in cytochrome P450 enzymes.)
In another series the target is CYP2C9 (Homo sapiens, UniProt P11712). In words: Inhibition of CYP2C9 at 3 uM. It is filed as ADME.
Series [5] has as its target T2, Gonadotropin-releasing hormone receptor. In words: Antagonist activity at human recombinant GnRH receptor expressed in HEK293 cells assessed as reduction in (D-Trp6)-GnRH-stimulated IP production by whole cell assay. It is filed as functional, cell-based. The method in brief:
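Whole-cell assay, cells stimulated with (D-Trp6)-GnRH; compound-driven reduction of inositol phosphate read as IC50.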

A short description of series [6]: Reduction in leutinizing hormone release in (D-Trp6)-GnRH-stimulated rat primary pituitary cells by RIA. It is filed as functional, cell-based. Conditions: Pituitary gland cell. The method in brief:
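Primary rat pituitary cells stimulated with (D-Trp6)-GnRH; compound-driven reduction of LH release read as IC50.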

Series [7] in a line: Solubility at pH 7.4. The series is classed as physicochemical. The conditions noted are these: buffer.
A further series addresses CYP2D6 (Homo sapiens, UniProt P10635). In words: Inhibition of CYP2D6 at 3 uM. It is filed as ADME.
Another series concerns the target CYP3A4 (Homo sapiens, UniProt P08684). In words: Inhibition of CYP3A4 at 3 uM. It is filed as ADME.
The nature of series [8]: Metabolic stability in rat liver microsomes assessed as compound remaining at 1 uM after 15 mins. It is filed as ADME, Microsome. Conditions: read-out: Stability.

Chain of CYP3A4 (P08684 whole entry): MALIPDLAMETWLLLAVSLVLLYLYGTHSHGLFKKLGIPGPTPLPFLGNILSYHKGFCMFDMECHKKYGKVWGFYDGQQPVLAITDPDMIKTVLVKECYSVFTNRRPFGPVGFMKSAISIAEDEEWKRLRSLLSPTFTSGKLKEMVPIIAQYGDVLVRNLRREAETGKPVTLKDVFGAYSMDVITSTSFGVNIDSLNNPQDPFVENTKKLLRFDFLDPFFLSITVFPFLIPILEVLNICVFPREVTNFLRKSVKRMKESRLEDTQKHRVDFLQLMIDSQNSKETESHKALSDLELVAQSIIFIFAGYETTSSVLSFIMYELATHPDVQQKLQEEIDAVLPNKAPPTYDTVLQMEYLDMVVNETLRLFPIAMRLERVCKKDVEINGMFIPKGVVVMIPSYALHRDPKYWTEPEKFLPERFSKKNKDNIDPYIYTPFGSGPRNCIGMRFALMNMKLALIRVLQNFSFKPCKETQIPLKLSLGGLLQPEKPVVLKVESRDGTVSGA
Chain of CYP2C9 (P11712 whole entry): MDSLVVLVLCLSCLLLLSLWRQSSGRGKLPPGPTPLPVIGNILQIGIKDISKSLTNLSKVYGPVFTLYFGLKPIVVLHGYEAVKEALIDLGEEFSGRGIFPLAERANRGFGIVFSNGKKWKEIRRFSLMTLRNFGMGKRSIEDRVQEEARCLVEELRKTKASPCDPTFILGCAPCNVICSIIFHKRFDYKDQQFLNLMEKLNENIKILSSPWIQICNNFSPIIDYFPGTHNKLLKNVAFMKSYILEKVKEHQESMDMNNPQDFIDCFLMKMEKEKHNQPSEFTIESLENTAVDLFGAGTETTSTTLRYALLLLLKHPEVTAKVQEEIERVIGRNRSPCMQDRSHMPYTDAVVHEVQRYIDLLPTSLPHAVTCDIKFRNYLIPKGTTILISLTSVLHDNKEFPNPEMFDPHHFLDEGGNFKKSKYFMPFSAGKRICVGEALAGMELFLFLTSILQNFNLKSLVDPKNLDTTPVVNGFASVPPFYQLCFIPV
Chain of CYP2D6 (P10635 whole entry): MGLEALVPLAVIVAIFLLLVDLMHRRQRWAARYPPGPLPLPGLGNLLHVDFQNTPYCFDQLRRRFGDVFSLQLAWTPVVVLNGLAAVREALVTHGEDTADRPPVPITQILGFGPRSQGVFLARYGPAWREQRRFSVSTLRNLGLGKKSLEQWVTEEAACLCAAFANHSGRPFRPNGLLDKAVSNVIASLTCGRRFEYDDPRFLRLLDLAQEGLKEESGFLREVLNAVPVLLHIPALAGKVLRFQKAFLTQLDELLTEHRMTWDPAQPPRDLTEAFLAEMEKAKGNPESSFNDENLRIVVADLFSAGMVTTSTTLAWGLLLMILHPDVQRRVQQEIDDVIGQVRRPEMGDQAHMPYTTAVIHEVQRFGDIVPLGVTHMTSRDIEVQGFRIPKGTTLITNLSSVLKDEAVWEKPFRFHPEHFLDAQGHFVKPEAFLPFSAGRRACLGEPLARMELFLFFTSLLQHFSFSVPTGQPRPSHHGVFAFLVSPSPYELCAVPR

For orientation: IC50 means the concentration that inhibits the measured activity by half. Consider `Cc1c(CN2CCN(c3cccc4[nH]c(-c5ccc(C(C)(C)C)cc5)nc34)CC2)ncn1C(C)C`, for which the IC50 in series [1] came out at 61 nM; in series [2], 19 nM.

With `CCc1cc(CN2CCN(c3cccc4[nH]c(-c5ccc(C(C)(C)C)cc5)nc34)CC2)n(C)n1`, the IC50 in series [1] was determined as 250 nM; in series [2], 22 nM.

For `CCc1nc(CN2CCN(c3cccc4[nH]c(-c5ccc(C(C)(C)C)cc5)nc34)CC2)c(C)o1`, the half-inhibitory concentration (IC50) was determined as 550 nM in series [1] and 27 nM in series [2].

For `CCc1cc(CN2CCN(c3cccc4[nH]c(-c5ccc(C(C)(C)C)cc5)nc34)CC2)nn1C`, the IC50 stood at 350 nM in [1] and 43 nM in series [2].

`CC(C)(C)c1ccc(-c2nc3c(N4CCN(Cc5ccco5)CC4)cccc3[nH]2)cc1`: the Activity in series [3] amounted to 12%.

As for `CCCn1c(CC)nc(C)c1CN1CCN(c2cccc3[nH]c(-c4ccc(C(C)(C)C)cc4)nc23)CC1`, the results for the 50% inhibitory concentration (IC50) in [1] and in series [2] were 120 nM and 57 nM, respectively.

For `Cc1cc(CN2CCN(c3cccc4[nH]c(-c5ccc(C(C)(C)C)cc5)nc34)CC2)nn1C`, the IC50 in [2] stood at 83 nM.

As for `CC(C)(C)c1ccc(-c2nc3c(N4CCN(Cc5nccs5)CC4)cccc3[nH]2)cc1`, the Activity in [3] was 26%.

Consider `CC(C)(C)c1ccc(-c2nc3c(N4CCN(Cc5ncc[nH]5)CC4)cccc3[nH]2)cc1`, for which the Activity in [3] turned out to be 40%.

Take `CCn1nc(CN2CCN(c3cccc4[nH]c(-c5ccc(C(C)(C)C)cc5)nc34)CC2)cc1C`: in series [3], the Activity was 32%.

Turning to `CCc1nc(C)c(CN2CCN(c3cccc4[nH]c(-c5ccc(C(C)(C)C)cc5)nc34)CC2)s1`, the IC50 worked out at 120 nM in series [1] and 20 nM in series [2].

Consider `CC(C)(C)c1ccc(-c2nc3c(N4CCN(Cc5ccc[nH]5)CC4)cccc3[nH]2)cc1`, for which the Activity in series [3] came to 7%.

In the case of `CC(C)(C)c1ccc(-c2nc3c(N4CCN(Cc5ccsc5)CC4)cccc3[nH]2)cc1`, the Activity in series [3] is 6%.

In the case of `Cc1nc(C)c(CN2CCN(c3cccc4[nH]c(-c5ccc(C(C)(C)C)cc5)nc34)CC2)o1`, the IC50 in series [1] was determined as 740 nM; in series [2], 31 nM.

Take `CCc1nc(CN2CCN(c3cccc4[nH]c(-c5ccc(C(C)(C)C)cc5)nc34)CC2)cn1CC`: the 50% inhibitory concentration (IC50) amounted to 69 nM in series [1] and 11 nM in [2].

With `Cc1cc(CN2CCN(c3cccc4[nH]c(-c5ccc(C(C)(C)C)cc5)nc34)CC2)n(C)n1`, the half-maximal inhibitory concentration (IC50) came out at 310 nM in series [1] and 23 nM in series [2].

With `CCCn1cnc(CN2CCN(c3cccc4[nH]c(-c5ccc(C(C)(C)C)cc5)nc34)CC2)c1C`, the figures for the IC50 in series [1] and in series [2] were 47 nM and 12 nM, respectively.

The compound `CCc1nc(C)sc1CN1CCN(c2cccc3[nH]c(-c4ccc(C(C)(C)C)cc4)nc23)CC1` yielded an Activity in series [3] of 26%.

In general, half-life refers to the time needed for the level to fall by half in the phase considered. In general, inhibition refers to the relative decrease from the control value, in per cent. High values mean a strong effect, low ones a weak effect. Broadly, the solubility is how much of the substance goes into solution per volume. A higher solubility goes with much dissolved substance. Regarding `CCCCn1cnc(CN2CCN(c3cccc4[nH]c(-c5ccc(C(C)(C)C)cc5)nc34)CC2)c1C`, in series [4], the half-life was > 30 min. The inhibition at 3 µM is 53% at CYP2C9, 21% at CYP2D6 and 84% against CYP3A4. Moreover, the IC50 amounted to 71 nM in [5], 49 nM in [1], 570 nM in series [6] and 46 nM in series [2]. The same compound returned a solubility in [7] of 3 µg/mL (≈ 6.19 µM).

For the compound `CCCCc1nc(CN2CCN(c3cccc4[nH]c(-c5ccc(C(C)(C)C)cc5)nc34)CC2)cn1C`, the half-inhibitory concentration (IC50) in [1] stood at 58 nM; in series [2], 26 nM.

`CCn1cc(CN2CCN(c3cccc4[nH]c(-c5ccc(C(C)(C)C)cc5)nc34)CC2)c(=O)[nH]c1=O`: the half-life in [4] was found to be 5 min. Further, the inhibition at 3 µM came to 34% on CYP2C9, 0% on CYP2D6 and 74% at CYP3A4. The same compound displayed an IC50 in series [6] of 59 nM. In addition, in [7], the solubility is 13 µg/mL (≈ 26.7 µM). Moreover, the remaining at 0.25 h, 1 µM in series [8] worked out at 12%.

Take `Cc1nn(C)c(C)c1CN1CCN(c2cccc3[nH]c(-c4ccc(C(C)(C)C)cc4)nc23)CC1`: the concentration for half-maximal inhibition (IC50) in [1] amounted to 450 nM; in [2], 38 nM.

On to `Cc1nc(CN2CCN(c3cccc4[nH]c(-c5ccc(C(C)(C)C)cc5)nc34)CC2)c(C)s1`, for which the IC50 in series [2] was 21 nM.

In series [3], `CCCCn1cnc(C)c1CN1CCN(c2cccc3[nH]c(-c4ccc(C(C)(C)C)cc4)nc23)CC1` had an Activity of 67%.

Turning to `Cc1nc(CN2CCN(c3cccc4[nH]c(-c5ccc(C(C)(C)C)cc5)nc34)CC2)c[nH]1`, the half-life in series [4] was > 30 min. Besides, the inhibition at 3 µM was found to be 23% at CYP2C9, 14% on CYP2D6 and 85% at CYP3A4. Also, the IC50 in [5] is 44 nM; in [1], 28 nM; in [6] it was 250 nM; in series [2] it was 7.5 nM. The compound further came in with a solubility in [7] of 46 µg/mL (≈ 107 µM).

Turning to `CCc1nc(CN2CCN(c3cccc4[nH]c(-c5ccc(C(C)(C)C)cc5)nc34)CC2)c(C)n1CC`, the half-life in series [4] worked out at 12 min. Besides, the IC50 was 13 nM in [5], 49 nM in series [1], 296 nM in series [6] and 8 nM in series [2]. In series [7], this compound displayed a solubility of 25 µg/mL (≈ 51.6 µM).

For the compound `Cn1cnc(CN2CCN(c3cccc4[nH]c(-c5ccc(C(C)(C)C)cc5)nc34)CC2)c1`, the results for the IC50 in series [1] and in series [2] were 98 nM and 33 nM, respectively.

Take `CCCn1c(CC)nc(CN2CCN(c3cccc4[nH]c(-c5ccc(C(C)(C)C)cc5)nc34)CC2)c1C`: the IC50 came to 57 nM in [1] and 29 nM in series [2].

In the case of `CCc1nc(C)c(CN2CCN(c3cccc4[nH]c(-c5ccc(C(C)(C)C)cc5)nc34)CC2)o1`, the results for the concentration for half-maximal inhibition (IC50) in [1] and in series [2] were 320 nM and 37 nM, respectively.

Regarding `CCCCc1nc(C)c(CN2CCN(c3cccc4[nH]c(-c5ccc(C(C)(C)C)cc5)nc34)CC2)s1`, the Activity in series [3] turned out to be 4%.

As for `Cc1nc(CN2CCN(c3cccc4[nH]c(-c5ccc(C(C)(C)C)cc5)nc34)CC2)cn1C`, the half-life in series [4] was determined as 9 min. In addition, the values for the inhibition at 3 µM at CYP2C9, against CYP2D6 and against CYP3A4 were 12%, 3% and 66%, respectively. Further, the half-inhibitory concentration (IC50) in series [5] was determined as 23 nM; in [1], 34 nM; in series [6], 300 nM; in series [2], 10 nM. Moreover, in series [7], the solubility was 51 µg/mL (≈ 115 µM).

In turn, `Cn1cccc1CN1CCN(c2cccc3[nH]c(-c4ccc(C(C)(C)C)cc4)nc23)CC1` returned an Activity in series [3] of 6%.

In series [2], `Cc1n[nH]c(C)c1CN1CCN(c2cccc3[nH]c(-c4ccc(C(C)(C)C)cc4)nc23)CC1` gave an IC50 of 68 nM.

In the case of `Cc1ncoc1CN1CCN(c2cccc3[nH]c(-c4ccc(C(C)(C)C)cc4)nc23)CC1`, the concentration for half-maximal inhibition (IC50) in series [1] came to 850 nM; in series [2] it was 90 nM.

`CC(C)(C)c1ccc(-c2nc3c(N4CCN(Cc5cnc[nH]5)CC4)cccc3[nH]2)cc1`: the IC50 in series [1] was found to be 290 nM; in series [2] it was 21 nM.

For `CC(C)(C)c1ccc(-c2nc3c(N4CCN(Cc5cccs5)CC4)cccc3[nH]2)cc1`, the Activity in series [3] came out at 24%.

Regarding `Cc1nc(C)c(CN2CCN(c3cccc4[nH]c(-c5ccc(C(C)(C)C)cc5)nc34)CC2)s1`, the IC50 in [2] came to 27 nM.

With `CCn1cc(CN2CCN(c3cccc4[nH]c(-c5ccc(C(C)(C)C)cc5)nc34)CC2)nc1C`, the IC50 in series [1] amounted to 51 nM; in series [2] it was 10 nM.

Compound `Cc1ccc(CN2CCN(c3cccc4[nH]c(-c5ccc(C(C)(C)C)cc5)nc34)CC2)o1` showed a half-inhibitory concentration (IC50) in [2] of 705 nM.

With `CCc1nc(CN2CCN(c3cccc4[nH]c(-c5ccc(C(C)(C)C)cc5)nc34)CC2)cn1C`, the IC50 turned out to be 78 nM in series [1] and 18 nM in [2].

In series [3], `Cn1nccc1CN1CCN(c2cccc3[nH]c(-c4ccc(C(C)(C)C)cc4)nc23)CC1` gave an Activity of 25%.

Turning to `CC(C)(C)c1ccc(-c2nc3c(N4CCN(Cc5ccoc5)CC4)cccc3[nH]2)cc1`, in series [3], the Activity was determined as 20%.
